# Assay results taken from paper PMC3873001 (Bioorganic & medicinal chemistry, 2013).
# Assays:
# [1] = tested on: T. cruzi amastigotes (Tulahuen C4) in infected L6 myoblasts; assay: In vitro growth inhibition of T. cruzi amastigotes in infected L6 myoblasts; type: cell-based; details: for IC50: Trypanosoma cruzi, TULAHUEN, L6, read-out: T. cruzi IC-50; for reduction of antichagasic activity compared to 3-nitrotriazole counterpart: 2-nitroimidazole analog vs 3-nitrotriazole counterpart (13 vs 9; 14 vs 11); for reduction of antichagasic activity compared to 5: compared to compound 5
# [2] = tested on: L. donovani axenic amastigotes (MHOM-ET-67/L82); assay: In vitro growth inhibition of axenically cultured L. donovani amastigotes; type: cell-based, Leishmania donovani; details: for IC50: Leishmania donovani, read-out: L.don. axen. IC-50; for SI (L.don. axen.): SI = IC50 in L6 cells / IC50 in L. donovani
# [3] = Cytotoxicity assessment using L6 cells; type: cell-based; details: rat, L6 cells (rat skeletal myoblasts)
# In short: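 Rat skeletal myoblasts (L6) were tested for growth inhibition as the host-cell toxicity counterpart to the parasite assays. IC50 was calculated by linear regression from sigmoidal dose-inhibition curves. Values are means of two independent assays, varying by less than ±50%.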
# [4] = tested on: T. b. rhodesiense bloodstream form trypomastigotes (STIB 900); assay: In vitro growth inhibition of T. b. rhodesiense bloodstream form trypomastigotes; type: cell-based, Trypanosoma b. rhodesiense; details: for IC50: Trypanosoma brucei, RHODESIENSE|STIB900, read-out: T.b.rhod. IC-50; for reduction of anti-HAT activity compared to 3-nitrotriazole counterpart: 2-nitroimidazole analog vs 3-nitrotriazole counterpart (13 vs 9; 14 vs 11); for SI (T.b.rhod.): SI = IC50 in L6 cells / IC50 in T.b. rhodesiense; for activity designation against T.b. rhodesiense: TDR criteria on IC50
smiles,measurement,setting,value
Cl.Cl.O=[N+]([O-])c1ncn(CCCN2CCN(Cc3ccc(C(F)(F)F)cc3)CC2)n1 [Compound 1],IC50,[1],0.34 µM
same,IC50,[2],58.1 µM
same,SI (L.don. axen.),[2],>3
same,IC50,[3],> 191 µM
same,IC50,[4],1.38 µM
"COc1ccc(N2CCN(CCCn3ccnc3[N+](=O)[O-])CC2)cc1.Cl.Cl [Compound 13, 1-(4-methoxyphenyl)-4-[3-(2-nitro-1H-imidazol-1-yl)propyl]piperazine dihydro-chloride]",reduction of antichagasic activity compared to 3-nitrotriazole counterpart,[1],about 62 fold
same,reduction of anti-HAT activity compared to 3-nitrotriazole counterpart,[4],~2 fold
"COc1ccc(N2CCN(CCCn3cnc([N+](=O)[O-])n3)CC2)cc1 [Compound 9, 1-(4-methoxyphenyl)-4-[3-(3-nitro-1H-1,2,4-triazol-1-yl)propyl]piperazine dihydro-chloride]",IC50,[3],125 µM
"O=[N+]([O-])c1nccn1CCCCNc1nc2ccc(Cl)cc2s1 [Compound 20, 6-chloro-N-[4-(2-nitro-1H-imidazol-1-yl)butyl]-1,3-benzothiazol-2-amine]",IC50,[2],7.3 µM
Cl.Cl.O=[N+]([O-])c1ncn(CCCN2CCN(c3ccc(C(F)(F)F)cc3)CC2)n1 [Compound 3],IC50,[1],0.04 µM
same,IC50,[2],25.9 µM
same,SI (L.don. axen.),[2],2
same,SI (T.b.rhod.),[4],10
same,IC50,[4],5.33 µM
"Cl.Cl.O=[N+]([O-])c1ncn(CCCN2CCN(c3ncccn3)CC2)n1 [Compound 4, 2-{4-[3-(3-nitro-1H-1,2,4-triazol-1-yl)propyl]piperazin-1-yl}pyrimidine dihydrochloride]",reduction of antichagasic activity compared to 5,[1],2 fold
Cl.Cl.O=[N+]([O-])c1ncn(CCCCN2CCN(Cc3ccc(C(F)(F)F)cc3)CC2)n1 [Compound 2],IC50,[1],0.412 µM
same,IC50,[2],44.5 µM
same,SI (L.don. axen.),[2],3
same,SI (T.b.rhod.),[4],99
same,IC50,[4],1.2 µM
"O=[N+]([O-])c1ncn(CCCNc2nc3ccc(Cl)cc3s2)n1 [Compound 15, 6-chloro-N-[3-(3-nitro-1H-1,2,4-triazol-1-yl)propyl]-1,3-benzothiazol-2-amine]",activity designation against L. donovani,[2]; TDR criteria on IC50,moderately active (IC50 = 1.0-6.0 μM)
same,activity designation against T.b. rhodesiense,[4],active
"O=[N+]([O-])c1ncn(CCCCNc2nc3ccc(Cl)cc3s2)n1 [Compound 17, 6-chloro-N-[4-(3-nitro-1H-1,2,4-triazol-1-yl)butyl]-1,3-benzothiazol-2-amine]",activity designation against T.b. rhodesiense,[4],active
"Cl.Cl.Cl.Cl.O=[N+]([O-])c1nccn1CCCN1CCN(Cc2ccc(Cl)c(Cl)c2)CC1 [Compound 14, 1-[(3,4-dichlorophenyl)methyl]-4-[3-(2-nitro-1H-imidazol-1-yl)propyl]piperazine dihydrochloride]",reduction of antichagasic activity compared to 3-nitrotriazole counterpart,[1],about 33 fold
same,reduction of anti-HAT activity compared to 3-nitrotriazole counterpart,[4],~14 fold
"Cl.Cl.Cl.Cl.O=[N+]([O-])c1ncn(CCCN2CCN(c3ccc(Cl)c(Cl)c3)CC2)n1 [Compound 7, 1-(3,4-dichlorophenyl)-4-[3-(3-nitro-1H-1,2,4-triazol-1-yl)propyl]piperazine dihydrochloride]",activity designation against T.b. rhodesiense,[4],active
"O=[N+]([O-])c1ncn(CCCN2CCN(c3ccncc3)CC2)n1 [Compound 6, 1-[3-(3-nitro-1H-1,2,4-triazol-1-yl)propyl]-4-(pyridin-4-yl)piperazine]",reduction of antichagasic activity compared to 5,[1],more than 10 fold
